The source made the active and inactive calls. The calls are words filed in the database; no cut-off is given here.
How the values were obtained:
Dihydropteroate synthase = biological target: T1, Dihydropteroate synthase (Bacteria, UniProt P0AC13); experiment: Binding affinity to Escherichia coli DHPS by surface plasmon resonance analysis
T1 sequence (P0AC13 whole entry): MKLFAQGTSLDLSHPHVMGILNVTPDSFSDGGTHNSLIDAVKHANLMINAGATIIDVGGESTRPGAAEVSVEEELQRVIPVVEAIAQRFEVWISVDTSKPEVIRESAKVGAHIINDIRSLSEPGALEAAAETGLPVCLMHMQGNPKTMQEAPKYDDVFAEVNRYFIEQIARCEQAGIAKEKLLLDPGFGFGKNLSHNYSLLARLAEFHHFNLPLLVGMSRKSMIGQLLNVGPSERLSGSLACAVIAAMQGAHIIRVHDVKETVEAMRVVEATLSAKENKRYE
Method in brief: (§1)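 Ni/NHS-EDC capture-coupled on an NTA chip (SaHPPK loaded at 225 μg mL⁻¹, ~5400 RU; EcDHPS at 80 μg mL⁻¹, ~7200 RU), with a USP7 control surface. Analytes were 3-fold serially diluted, with 30 s contact at 60 μL min⁻¹ and 60 s dissociation, in duplicate or more. Responses were double-referenced and equilibrium responses fit to a 1:1 steady-state model.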

[1] = biological target: T2, 2-amino-4-hydroxy-6-hydroxymethyldihydropteridin e pyrophosphokinase (Staphylococcus aureus, UniProt X5EH84); experiment: Binding affinity to Staphylococcus aureus recombinant HPPK by surface plasmon resonance analysis; method in brief: as §1
T2 sequence (X5EH84 whole entry): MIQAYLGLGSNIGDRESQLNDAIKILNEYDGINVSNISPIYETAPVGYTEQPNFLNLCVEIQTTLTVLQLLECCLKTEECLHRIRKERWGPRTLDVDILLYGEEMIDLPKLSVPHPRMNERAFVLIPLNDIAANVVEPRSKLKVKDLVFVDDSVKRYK

[2] = biological target: T2, 2-amino-4-hydroxy-6-hydroxymethyldihydropteridin e pyrophosphokinase; experiment: Binding affinity to Staphylococcus aureus recombinant HPPK by surface plasmon resonance analysis in presence of ATP; method in brief: as §1
[3] = biological target: T2, 2-amino-4-hydroxy-6-hydroxymethyldihydropteridin e pyrophosphokinase; experiment: Inhibition of Staphylococcus aureus HPPK after 20 mins by luciferase reporter gene assay
Method in brief: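 Kinase-Glo ATP-depletion assay: HPPK 0.4 ng μL⁻¹ with 0.3 μM pterin and 0.2 μM ATP in 100 mM Tris-HCl pH 8.5, 10 mM MgCl₂, 0.01% BSA, 0.01% Tween 20, 10 mM β-mercaptoethanol. Compound added from 50% DMSO solution; 20 min at room temperature, then stopped with Kinase-Glo reagent and luminescence read 10 min later. Triplicates; IC50 from sigmoidal dose–response fit.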

[4] = biological target: T3, 2-amino-4-hydroxy-6-hydroxymethyldihydropteridin e pyrophosphokinase (Staphylococcus aureus) (UniProt X5EH84); experiment: Binding affinity to Staphylococcus aureus HPPK in presence of ATP by NMR spectroscopy
T3 sequence (whole entry): T2 sequence (X5EH84 whole entry)

[5] = biological target: T3, 2-amino-4-hydroxy-6-hydroxymethyldihydropteridin e pyrophosphokinase (Staphylococcus aureus); experiment: Binding affinity to Staphylococcus aureus HPPK in absence of ATP by NMR spectroscopy
[6] = biological target: T3, 2-amino-4-hydroxy-6-hydroxymethyldihydropteridin e pyrophosphokinase (Staphylococcus aureus); experiment: Binding affinity to Staphylococcus aureus HPPK in presence of AMPCPP by 2D 15N HSQC NMR spectroscopy
Method in brief: (§2)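 ¹⁵N-labelled SaHPPK was expressed in E. coli BL21(DE3) in minimal medium with ¹⁵N ammonium chloride. 2D ¹⁵N HSQC spectra used ~120 μM SaHPPK in 50 mM HEPES pH 8 with 10 mM Mg²⁺ and saturating AMPCPP. Ligand was titrated to saturation from a 50 mM DMSO-d₆ stock, and binding was tracked by backbone amide chemical shift perturbations.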

[7] = biological target: T3, 2-amino-4-hydroxy-6-hydroxymethyldihydropteridin e pyrophosphokinase (Staphylococcus aureus); experiment: Binding affinity to Staphylococcus aureus HPPK in presence of AMPCPP by NMR spectroscopy; method in brief: as §2
[8] = biological target: T2, 2-amino-4-hydroxy-6-hydroxymethyldihydropteridin e pyrophosphokinase; experiment: Binding affinity to Staphylococcus aureus HPPK by isothermal calorimetry

SMILES | Kd (Dihydropteroate synthase) | Kd [1] | Kd [2] | IC50 [3] | Kd [8] | Activity [4] | Activity [5] | Activity [6] | Activity [7]
COc1ccc(CCSc2nc3c(=O)[nH]c(N)nc3[nH]2)cc1 | 14.2 µM | 73.5 µM | 7.8 µM |  |  |  |  |  | 
CC(=O)CSc1nc2c(=O)[nH]c(N)nc2[nH]1 | 7.8 µM | 42.7 µM | 1.85 µM |  |  |  |  |  | 
Nc1nc2[nH]c(SCC(=O)c3ccc(-c4ccccc4)cc3)nc2c(=O)[nH]1 | 8.4 µM | 21.5 µM | 0.81 µM |  |  |  |  |  | 
COc1ccc(C(=O)CSc2nc3nc(N)[nH]c(=O)c3[nH]2)cc1 | 3.9 µM | 76.6 µM | 1.09 µM |  |  | Active | inactive | Active | Active
Nc1nc2[nH]c(S)nc2c(=O)[nH]1 | 76.2 µM | 10.8 µM | 12.6 µM | 41 µM | 11 µM |  |  |  | 

Further lines, with some results ahead:

Kd (Dihydropteroate synthase) | Kd [1] | Kd [2] | IC50 [3] | Kd [8] | SMILES | Activity [4] | Activity [5] | Activity [6] | Activity [7]
9.74 µM | 7.26 µM | 2.81 µM |  |  | Nc1nc2[nH]c(SCc3ccccc3C(F)(F)F)nc2c(=O)[nH]1 |  |  |  | 
8.5 µM | 4.3 µM | 0.45 µM | 24.9 µM |  | Nc1nc2[nH]c(SCc3ccccc3F)nc2c(=O)[nH]1 |  |  |  | 
43.9 µM | 13.5 µM | 1.79 µM |  |  | Nc1nc2[nH]c(SCc3ccccc3)nc2c(=O)[nH]1 |  |  |  | 
3.9 µM | 10.3 µM | 1.4 µM |  |  | Nc1nc2nc(SCC(=O)c3ccccc3)[nH]c2c(=O)[nH]1 |  |  |  | 
12.3 µM | 11.1 µM | 0.66 µM |  |  | N#Cc1ccc(CSc2nc3nc(N)[nH]c(=O)c3[nH]2)cc1 |  |  |  | 
8.2 µM | 7.5 µM | 1.8 µM |  |  | CC(Sc1nc2nc(N)[nH]c(=O)c2[nH]1)C(=O)c1ccccc1 (stereo not drawn) |  |  |  | 
1.6 µM | 21.7 µM | 2.8 µM |  |  | COc1ccccc1C(=O)CSc1nc2nc(N)[nH]c(=O)c2[nH]1 |  |  |  | 
